Molecules are shown by their SMILES. Active and inactive are the calls of the source. The calls are words filed in the database; no cut-off is given here. A value given as a limit tells only on which side of the number the result lay.

The AUC(0-t) is exposure summed from dosing to a finite time, without extrapolation to infinity. By MRT is commonly meant a mean duration of stay, worked out from the concentration-time curve. In general, GI50 refers to the concentration at which growth is held to half of that of the control. For orientation: IC50 means the concentration that gives 50% inhibition. The low end stands for greater potency, the high end for weaker potency. By AUC(0-inf) is commonly meant total exposure, with the tail of the curve extrapolated. Low readings indicate less exposure, high ones more exposure. For orientation: clearance means the rate of elimination divided by the concentration. The bioavailability is the share of a dose that reaches the circulation, judged against a reference dose that is usually intravenous. High values mean good availability, low ones poor availability. The mortality is the share of the test organisms that died.

The subject of one series is A-431. The experiment in a line: Antitumor activity against human A431 cells xenografted in BALB/c mouse assessed as tumor growth inhibition at 5 mg/kg po, qd for 18 days. The series is classed as functional, organism-based. Summed up: (§1)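 Athymic mice received 2 × 10⁶ tumour cells subcutaneously in the right flank. At 100–300 mm³ they were randomised to control and treatment groups (n = 6); controls received vehicle alone. Tumour volume = length × width²/2 and RTV = Vt/V0.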
A general note: A xenograft is tissue or cells of one species grown in another, often human tumour cells in immunodeficient mice.

For series [1], the system named is NCI-H1975. The experiment in a line: Antitumor activity against human NCI-H1975 cells xenografted in BALB/c mouse assessed as tumor growth inhibition at 30 mg/kg po, qd for 21 days relative to control. The series is classed as functional, organism-based. In outline:
as §1

The next series deals with HCC827. The experiment in a line: Antitumor activity against human HCC827 cells xenografted in BALB/c mouse assessed as tumor growth inhibition at 5 mg/kg po, qd for 12 days. The class given is functional, organism-based. In outline:
as §1

Series [2] relates to Mus musculus. In words: Toxicity in human NCI-H1975 cells xenografted BALB/c mouse assessed as mouse mortality at 30 mg/kg po, qd for 21 days measured on day 10 relative to control. The series is classed as organism-based. The settings on record: in vivo, 504 h. Summed up:
(§2)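 Athymic mice received 2 × 10⁶ NCI-H1975 cells subcutaneously in the right flank. When tumours reached 100–300 mm³, mice were randomised into control and treatment groups (n = 6 per group), and controls got vehicle alone. Health was checked daily, and body weight and tumour size were measured on set days during treatment.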

Series [3] deals with Mus musculus. In words: Toxicity in human NCI-H1975 cells xenografted BALB/c mouse assessed as body weight changes at 20 mg/kg po, qd for 21 days relative to control. The class given is organism-based. The settings on record: in vivo, 504 h. Summed up: (§3)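 Athymic mice bearing subcutaneous right-flank xenografts (2 × 10⁶ cells, dosed at 100–300 mm³; n = 6 per group; vehicle controls). Health was observed daily and body weight measured on indicated days. Body weight change (%) = (Wt/W0 − 1) × 100 against predosing weight, given as group mean ± SEM.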

Series [4] concerns NCI-H1975. The experiment in a line: Antitumor activity against human NCI-H1975 cells xenografted in BALB/c mouse assessed as tumor growth inhibition at 20 mg/kg po, qd for 21 days relative to control. The class given is functional. The settings on record: 504 h, read-out: TGI. In outline:
as §1

Series [5] is described as follows: AUC (0 to 24 hrs) in Sprague-Dawley rat at 1 mg/kg, iv by LC/MS/MS method. The series is classed as ADME, organism-based. Details: time < 24 hr, dose 1 mg/kg, route intravenous. The settings on record: in vivo. Summed up: (§4)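 Male Sprague-Dawley rats (n = 3) dosed once at 1 mg/kg iv via tail vein, or once at 5 mg/kg by oral gavage, using the same formulation. Serial blood samples were taken over 24 h. Plasma levels were measured by LC/MS/MS (C18 column, 10 mM ammonium formate-0.1% formic acid water/methanol 10/90, ESI positive). Parameters were derived by noncompartmental analysis.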

Series [6] is described as follows: Mean residence time in Sprague-Dawley rat at 1 mg/kg, iv incubated for 24 hrs by LC/MS/MS method. The series is classed as ADME, organism-based. The note with it: in vivo. Summed up:
as §4

Series [7] relates to NCI-H1975. The experiment in a line: Antiproliferative activity against human NCI-H1975 cells assessed as growth inhibition. The class given is functional. Summed up:
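NCI-H1975 cells were grown in RPMI with 1 mM sodium pyruvate, 10% FBS and 1% penicillin-streptomycin, under humidified 5% CO₂ at 37 °C. Growth inhibition was read as GI₅₀.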

For series [8], the target named is Epidermal growth factor receptor (Homo sapiens, UniProt P00533). The experiment in a line: Inhibition of EGFR (unknown origin) by ELISA method.
Series [9] can be described thus: AUC (0 to infinity) in Sprague-Dawley rat at 1 mg/kg, iv by LC/MS/MS method. The series is classed as ADME, organism-based. Details: dose 1 mg/kg, time infinity, route intravenous. The settings on record: in vivo. Summed up: as §4
The test system of series [10] is NCI-H1975. In words: Antitumor activity against human NCI-H1975 cells xenografted in BALB/c mouse assessed as tumor growth inhibition at 50 mg/kg po, qd for 21 days. The class given is functional, organism-based. Summed up:
as §1

A short description of series [11]: Clearance in Sprague-Dawley rat at 1 mg/kg, iv incubated for 24 hrs by LC/MS/MS method. The class given is ADME, organism-based. The settings on record: in vivo. In outline: as §4
Series [12] in a line: Bioavailability in Sprague-Dawley rat at 1 mg/kg, iv incubated for 24 hrs by LC/MS/MS method. The note with it: in vivo. The class given is ADME, organism-based. In outline:
as §4

Series [13] is described as follows: Apparent volume of distribution in Sprague-Dawley rat at 1 mg/kg, iv incubated for 24 hrs by LC/MS/MS method. The series is classed as ADME, organism-based. The note with it: in vivo, read-out: Vd(app). Summed up:
as §4

Series [14] can be described thus: Elimination half-life in Sprague-Dawley rat at 1 mg/kg, iv incubated for 24 hrs by LC/MS/MS method. The series is classed as ADME, organism-based. The note with it: in vivo, read-out: beta t1/2 (converted). Summed up: as §4
In series [15] the test system is NCI-H1975. In words: Antitumor activity against human NCI-H1975 cells xenografted in BALB/c mouse assessed as tumor growth inhibition at 4 mg/kg po, qd for 21 days. The series is classed as functional, organism-based. In outline: as §1
For series [16], the system named is Mus musculus. In words: Toxicity in NCI-H1975 xenografted BALB/c mouse assessed as body weight loss at 4 mg/kg po, qd for 21 days. The series is classed as organism-based. The note with it: in vivo, 504 h. Summed up:
as §3

Series [17] deals with Mus musculus. The experiment in a line: Toxicity in NCI-H1975 xenografted BALB/c mouse assessed as induction of weakness at 4 mg/kg po, qd for 21 days. The class given is organism-based. The note with it: in vivo, 504 h. Summed up:
as §3

Series [18] has as its system Mus musculus. In words: Toxicity in NCI-H1975 xenografted BALB/c mouse assessed as induction of exfoliative skin disorder at 4 mg/kg po, qd for 21 days. The class given is organism-based. The settings on record: in vivo, 504 h. In outline: as §3
Series [19] concerns Mus musculus. In words: Toxicity in NCI-H1975 xenografted BALB/c mouse assessed as induction of lethargy at 4 mg/kg po, qd for 21 days. The settings on record: in vivo, 504 h. The class given is organism-based. In outline: as §3
The nature of series [20]: Toxicity in NCI-H1975 xenografted BALB/c mouse assessed as induction of mouse mortality at 4 mg/kg po, qd for 9 days. The series is classed as organism-based. The settings on record: in vivo. In outline:
as §2

Series [21] concerns Mus musculus. In words: Toxicity in NCI-H1975 xenografted BALB/c mouse assessed as induction of eye disease at 4 mg/kg po, qd for 21 days. The series is classed as organism-based. The note with it: in vivo, 504 h. In outline:
as §3

Series [22] has as its system Mus musculus. In words: Toxicity in NCI-H1975 xenografted BALB/c mouse assessed as body weight loss at 10 mg/kg po, qd for 21 days. The series is classed as organism-based. The settings on record: in vivo, 504 h. Summed up: as §3
Series [23] in a line: Toxicity in NCI-H1975 xenografted BALB/c mouse assessed as induction of mouse mortality at 10 mg/kg po, qd for days. The series is classed as organism-based. The note with it: in vivo. Summed up: as §2
In series [24] the test system is Mus musculus. The experiment in a line: Toxicity in NCI-H1975 xenografted BALB/c mouse at 10 mg/kg po, qd for 7 days measured after drug cessation. The class given is organism-based. The note with it: in vivo, 168 h. In outline:
as §3

Epidermal growth factor receptor, sequence (P00533 whole entry): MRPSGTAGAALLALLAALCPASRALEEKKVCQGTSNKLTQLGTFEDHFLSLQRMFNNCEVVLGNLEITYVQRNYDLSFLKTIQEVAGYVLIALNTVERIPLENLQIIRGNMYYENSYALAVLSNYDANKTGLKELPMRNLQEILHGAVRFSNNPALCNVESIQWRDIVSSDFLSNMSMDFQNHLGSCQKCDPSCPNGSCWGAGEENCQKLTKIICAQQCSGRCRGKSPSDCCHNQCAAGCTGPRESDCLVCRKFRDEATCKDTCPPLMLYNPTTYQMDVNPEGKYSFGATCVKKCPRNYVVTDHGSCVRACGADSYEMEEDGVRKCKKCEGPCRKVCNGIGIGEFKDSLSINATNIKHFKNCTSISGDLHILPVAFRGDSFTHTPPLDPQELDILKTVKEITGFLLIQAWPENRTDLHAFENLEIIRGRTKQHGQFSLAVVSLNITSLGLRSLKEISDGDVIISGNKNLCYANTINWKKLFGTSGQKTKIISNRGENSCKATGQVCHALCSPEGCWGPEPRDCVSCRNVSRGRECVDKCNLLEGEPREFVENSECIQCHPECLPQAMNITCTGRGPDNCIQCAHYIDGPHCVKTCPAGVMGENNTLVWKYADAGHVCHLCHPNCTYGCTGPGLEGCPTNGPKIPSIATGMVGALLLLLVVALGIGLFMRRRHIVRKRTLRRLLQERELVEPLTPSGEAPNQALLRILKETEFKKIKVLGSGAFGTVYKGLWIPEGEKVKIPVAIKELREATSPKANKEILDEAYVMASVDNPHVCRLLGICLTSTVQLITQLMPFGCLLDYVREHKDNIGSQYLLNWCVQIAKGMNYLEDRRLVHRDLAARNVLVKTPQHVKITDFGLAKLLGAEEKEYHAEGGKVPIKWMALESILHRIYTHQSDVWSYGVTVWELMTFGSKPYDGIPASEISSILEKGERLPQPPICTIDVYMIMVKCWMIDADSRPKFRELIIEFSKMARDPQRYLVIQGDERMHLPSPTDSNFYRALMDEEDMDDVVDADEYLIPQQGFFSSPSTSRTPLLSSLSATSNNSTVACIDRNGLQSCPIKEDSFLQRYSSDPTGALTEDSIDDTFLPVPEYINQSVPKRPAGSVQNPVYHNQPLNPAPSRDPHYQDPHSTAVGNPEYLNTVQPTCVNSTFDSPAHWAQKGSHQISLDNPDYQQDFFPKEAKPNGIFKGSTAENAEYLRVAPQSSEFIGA

Turning to `CN(C)C/C=C/C(=O)Nc1cc2c(Nc3ccc(F)c(Cl)c3)ncnc2cc1O[C@H]1CCOC1`, the TGI result with A-431, in the series with NCI-H1975 [1] and in the series on HCC827 was “Active” each time.
With `CN(C)C/C=C/C(=O)Nc1cc2c(Nc3ccc(F)c(Cl)c3)ncnc2cc1O[C@H]1CCOC1.O=C(O)/C=C\C(=O)O.O=C(O)/C=C\C(=O)O` [AFATINIB DIMALEATE], the figures for the Activity result in the series on Mus musculus [2] and in the series on Mus musculus [3] were “Toxic” and “Non-toxic”, respectively. In addition, the inhibition in vivo at 20 mg/kg with NCI-H1975 [4] was under 50%.
`C#Cc1cccc(Nc2ncnc3cc(O[C@H]4CCOC4)c(NC(=O)/C=C/CNC(C)C)cc23)c1` registered an AUC(0-t) at 24 h in series [5] of 92.6 ng·h/mL. For the same compound, the MRT in series [6] turned out to be 2.6 h. The GI50 with NCI-H1975 [7] amounted to 19.8 nM. For the same compound, in series [8], the IC50 amounted to 6.4 nM. In series [9], this compound registered an AUC(0-inf) of 105 ng·h/mL. Further, in the series on NCI-H1975 [10], the TGI entry was “inactive”. Also, the clearance in series [11] was 170 mL/min/kg. This compound registered a bioavailability in [12] of under 5%. Further, the Vd in series [13] worked out at 7.4 L/kg. The half-life in series [14] was 1.5 h.
On to `CCOc1cc2ncnc(Nc3ccc(F)c(Cl)c3)c2cc1NC(=O)/C=C/CNC1CC1`, for which the TGI result in the series on NCI-H1975 [15] was “Active”. Besides, the GI50 in the series on NCI-H1975 [7] is 11.6 nM. Moreover, in [8], inhibition was half-maximal at 0.9 nM (IC50). In addition, the Activity result with Mus musculus [16], in the series with Mus musculus [17], with Mus musculus [18], in the series with Mus musculus [19] and in the series with Mus musculus [21] was “Toxic” throughout. Besides, the mortality at 216 h in series [20] was over 50%.
In the case of `C#Cc1cccc(Nc2ncnc3cc(OCC)c(NC(=O)/C=C/CNC4CC4)cc23)c1`, the Activity result in the series with Mus musculus [22] is reported as “Toxic”; with Mus musculus [24] it was “Non-toxic”. Also, in the series with NCI-H1975 [7], the GI50 came to 16.5 nM. In addition, in series [8], it took 4.2 nM to reach half-maximal inhibition (IC50). Moreover, in [23], the mortality was over 50%.
Turning to `CC(C)NC/C=C/C(=O)Nc1cc2c(Nc3ccc(F)c(Cl)c3)ncnc2cc1O[C@H]1CCOC1`, in [5], the AUC(0-t) at 24 h amounted to 166 ng·h/mL. For the same compound, the MRT in series [6] was 8.8 h. Also, the GI50 in the series on NCI-H1975 [7] turned out to be 22.4 nM. Besides, the IC50 in [8] was found to be 7 nM. The compound further yielded an AUC(0-inf) in series [9] of 197 ng·h/mL. Also, the TGI entry in the series on NCI-H1975 [10] was “inactive”. For the same compound, the clearance in [11] is 90 mL/min/kg. This compound also had a bioavailability in series [12] of under 5%. For the same compound, in [13], the Vd turned out to be 6.5 L/kg. Also, the half-life in series [14] is 9.9 h.

The values above are taken from ChEMBL document CHEMBL3621102, “Structure-activity study of quinazoline derivatives leading to the discovery of potent EGFR-T790M inhibitors” (Eur J Med Chem, 2015).
